Results on 36 sequences are retold here after the array DNA melting data of Ke et al. (doi:10.1101/2024.01.08.574731).

Series [1] can be described thus: folding enthalpy; higher = less favourable; fluorescence melt of hairpins on a sequencing array, two-state fit. As to conditions: sodium 0.088 M. In a few lines:
(§1)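 Melting temperature and folding enthalpy were derived from bootstrapped two-state fits. The fitted temperatures were raised by 9.35 °C to agree with UV melts, and four replicates were combined by inverse variance. The underlying data were Cy3 fluorescence images of library hairpins, with annealed Cy3 and quencher oligos, on a sequenced MiSeq flow cell in 50 mM Na-HEPES pH 8.0, 25 mM NaCl, taken in 2.5 °C steps up to 60 °C, normalised to pre-quench Cy3 and to control constructs.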

The nature of series [2]: melting temperature; fluorescence melt of hairpins on a sequencing array, two-state fit, raised by 9.35 °C to match UV melts. As to conditions: sodium 0.088 M. The procedure, abridged: as §1

As to GTCACCGGAAACGATGAC ((((.((....)).)))), the folding enthalpy in series [1] was -33.5 kcal/mol. Further, the Tm in series [2] is 45.9 °C.
For the sequence GTCACCGGAAACGGCGAC (((.(((....))).))), the folding enthalpy in series [1] was -40.6 kcal/mol. Also, the Tm in series [2] was determined as 54.5 °C.
Regarding GTCACGGGAAACCACGAC (((..((....))..))), the folding enthalpy in series [1] was -23.6 kcal/mol. For the same sequence, the Tm in series [2] was 34.9 °C.
The matching figures for GTCACTCGAAAGAGAGAC (((.(((....))).))): -35.4 kcal/mol and 50.5 °C.
GTCAGACGAAAGTCAGAC (((.(((....))).))): the folding enthalpy in series [1] is -31.5 kcal/mol. Further, the Tm in series [2] is 53.6 °C.
In the case of GTCAGCCGAAAGGCCGAC (((.(((....))).))), the folding enthalpy in series [1] was -21.4 kcal/mol. Moreover, the Tm in series [2] was found to be 55.8 °C.
The matching figures for GTCAGCCGAAAGGCGAC (((.(((....)))))): -15 kcal/mol and 61.5 °C.
For GTCAGCGAAAGCTAGGAC ((((((....)))..))), the folding enthalpy in series [1] is -14.1 kcal/mol. The Tm in series [2] was found to be 40 °C.
Consider GTCAGGCCGAAAGGCGAC (((..(((....)))))), for which the folding enthalpy in series [1] was -18 kcal/mol. The Tm in series [2] came out at 46.9 °C.
The matching figures for GTCAGGCGAAAGCCCGAC (((.(((....))).))): -23.2 kcal/mol and 48.8 °C.
Consider GTCAGGGGAAACCTTGAC ((((.((....)).)))), for which the folding enthalpy in series [1] is -28.1 kcal/mol. The Tm in series [2] was 47.2 °C.
For GTCAGTCCGAAAGGAGAC (((..(((....)))))), the folding enthalpy in series [1] is -15.6 kcal/mol. The Tm in series [2] was determined as 33.2 °C.
The matching figures for GTCAGTCGAAAGACAGAC (((.(((....))).))): -39.4 kcal/mol and 51 °C.
For GTCAGTCGAAAGACGGAC (((.(((....))).))), in that order: -33.3 kcal/mol and 56.2 °C.
For GTCAGTGGAAACACCGAC (((.(((....))).))), in that order: -26.9 kcal/mol and 40.4 °C.
In the case of GTCATAGCGAAAGCTGAC (((..(((....)))))), in series [1], the folding enthalpy was -22.8 kcal/mol. In series [2], the Tm was 46.6 °C.
The matching figures for GTCATCCGAAAGGACGAC (((.(((....))).))): -36.4 kcal/mol and 49.3 °C.
The matching figures for GTCATCGAAAGATCTGAC ((((((....)))..))): -10.9 kcal/mol and 23.8 °C.
Regarding GTCATCGAAAGATGAC ((((((....)))))), the folding enthalpy in series [1] was -31.2 kcal/mol. In series [2], the Tm is 66.2 °C.
The matching figures for GTCATCGAAAGATGGAC ((((((....))).))): -17.6 kcal/mol and 43.9 °C.
The matching figures for GTCATCGAAAGATTGAC ((((((....))).))): -26.9 kcal/mol and 40.7 °C.
As for GTCATGAAAATGAC (((((....))))), the folding enthalpy in series [1] was -27.1 kcal/mol. Besides, in series [2], the Tm came out at 50.1 °C.
The matching figures for GTCATGCGAAAGCAAGAC (((.(((....))).))): -29.6 kcal/mol and 52.4 °C.
Turning to GTCATGGGAAACTATGAC (((((.(....).))))), the folding enthalpy in series [1] was -29.1 kcal/mol. In addition, the Tm in series [2] was found to be 45 °C.
The matching figures for GTCATTGCGAAAGCAGAC (((..(((....)))))): -14.5 kcal/mol and 33 °C.
In the case of GTCATTGGAAACAATGAC (((((((....))))))), the folding enthalpy in series [1] is -41.8 kcal/mol. The Tm in series [2] turned out to be 58.3 °C.
For GTCCAAGAAATTGGAC ((((((....)))))), in that order: -26.5 kcal/mol and 53 °C.
The matching figures for GTCCAAGGAAACTTGAAC ((.((((....)))).)): -16.9 kcal/mol and 29.2 °C.
The matching figures for GTCCAATCGAAAGATGAC (((..(((....)))))): -13.9 kcal/mol and 29.1 °C.
Turning to GTCCACGAAAGTGAAGAC ((((((....)))..))), the folding enthalpy in series [1] is -23.1 kcal/mol. In addition, in series [2], the Tm amounted to 40.4 °C.
As to GTCCACGAAAGTGAGGAC ((((((....)))..))), the folding enthalpy in series [1] is -21.9 kcal/mol. Moreover, the Tm in series [2] worked out at 46.4 °C.
For GTCCACGAAAGTGCCGAC ((((((....)))..))), in that order: -12.8 kcal/mol and 31.5 °C.
The matching figures for GTCCACGAAAGTGGGAC ((((((....))).))): -13.6 kcal/mol and 58.3 °C.
For GTCCACGAAAGTGGGGAC ((((((....)))..))), in that order: -10.4 kcal/mol and 46.4 °C.
Turning to GTCCACGAAAGTGTTGAC ((((((....)))..))), the folding enthalpy in series [1] is -17 kcal/mol. Moreover, in series [2], the Tm came to 31.6 °C.
For GTCCACTCGAAAGAGGAC (((..(((....)))))), in that order: -23 kcal/mol and 37.4 °C.
